Assay results of several laboratories.
Compare with care: the assays were run in different laboratories.
Target: Serine/threonine-protein kinase ULK1 (ULK1, Homo sapiens, UniProt O75385)
One construct used (O75385 1-1050): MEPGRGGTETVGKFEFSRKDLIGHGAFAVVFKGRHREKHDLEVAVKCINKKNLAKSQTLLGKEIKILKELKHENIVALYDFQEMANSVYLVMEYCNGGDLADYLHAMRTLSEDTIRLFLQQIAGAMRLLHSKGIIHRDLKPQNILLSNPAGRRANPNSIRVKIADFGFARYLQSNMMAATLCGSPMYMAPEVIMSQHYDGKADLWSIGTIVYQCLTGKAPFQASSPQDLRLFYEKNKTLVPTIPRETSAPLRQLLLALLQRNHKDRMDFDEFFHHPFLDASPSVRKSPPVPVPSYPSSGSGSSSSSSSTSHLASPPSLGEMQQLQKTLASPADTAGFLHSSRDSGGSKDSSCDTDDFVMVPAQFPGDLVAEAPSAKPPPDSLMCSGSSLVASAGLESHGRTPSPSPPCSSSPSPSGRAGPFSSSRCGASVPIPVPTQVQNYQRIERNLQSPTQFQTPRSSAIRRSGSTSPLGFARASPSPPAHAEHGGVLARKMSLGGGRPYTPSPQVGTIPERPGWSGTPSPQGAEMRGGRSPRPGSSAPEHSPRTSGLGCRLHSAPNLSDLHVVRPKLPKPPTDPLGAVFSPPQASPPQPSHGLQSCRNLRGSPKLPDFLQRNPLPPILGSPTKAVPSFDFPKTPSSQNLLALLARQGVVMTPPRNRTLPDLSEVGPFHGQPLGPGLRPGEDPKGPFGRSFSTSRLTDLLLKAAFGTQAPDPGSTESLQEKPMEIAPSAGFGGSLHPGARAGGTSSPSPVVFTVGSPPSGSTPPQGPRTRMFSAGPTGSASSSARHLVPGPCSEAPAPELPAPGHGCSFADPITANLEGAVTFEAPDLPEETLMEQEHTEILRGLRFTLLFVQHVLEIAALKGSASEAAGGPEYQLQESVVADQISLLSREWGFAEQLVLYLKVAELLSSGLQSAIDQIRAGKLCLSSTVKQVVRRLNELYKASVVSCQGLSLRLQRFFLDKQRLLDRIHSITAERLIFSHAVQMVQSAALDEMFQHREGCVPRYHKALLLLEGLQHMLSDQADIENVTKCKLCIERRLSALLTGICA

SMILES	test	setting	quantity	result
CS(=O)(=O)N1CCCC(NC(=O)[C@H](CCC2CCCCC2)NC(=O)c2ccc(CNc3ncnc4c3nnn4-c3ccccc3)cc2)C1 (stereo partly shown)	cell-free assay, competition with immobilised ligand	0.1 µM	remaining binding	100%
O=C(NCCCNc1ccnc(Nc2cccc(NC(=O)N3CCCC3)c2)n1)C1CCC1	enzyme activity, inhibitor, radiometric	1 µM	remaining activity	75%
FC(F)(F)Oc1cccc(-c2cnc3ccc(-c4ccncc4)nn23)c1	enzyme activity, inhibitor, radiometric	1 µM	activity vs control	114%
COc1ccc(COc2ccc(Cc3cnc(N)nc3N)cc2OC)cc1	cell-free assay	0.5 µM	remaining signal	99.7%
CCOCCn1cc(C(=O)Nc2ccc(-n3nc(-c4cccnc4)cc3C(F)(F)F)cn2)ccc1=O	cell-free assay, competition with immobilised ligand	1 µM	remaining binding	76%
C#Cc1cccc(Nc2ncnc3cc(OCCOC)c(OCCOC)cc23)c1	cell-free assay	0.5 µM	remaining signal	113%
O=C(NCCCNc1nc(Nc2cccc(NC(=O)N3CCCC3)c2)ncc1I)c1cccs1	enzyme activity, inhibitor, radiometric	1 µM	remaining activity	4%
CC(=O)N1CCC(c2ccc(C(=O)NC(=N)N)cc2C(F)(F)F)CC1	cell-free assay, competition with immobilised ligand	1 µM	remaining binding	100%
Cc1nn(CC(F)(F)F)cc1Nc1ncc(C2CC2)c(NCc2ccc(S(N)(=O)=O)cc2)n1	enzyme activity, inhibitor, radiometric	1 µM	remaining activity	106%
CCC(=N\O)/C(C)=C/c1ccc(F)cc1	cell-free assay, competition with immobilised ligand	1 µM	remaining binding	85%
COc1ccc(Nc2ncc(C(F)(F)F)c(NC3CC3)n2)cc1OC	thermal stability, DSF	10 µM	ΔTm	9.5 °C
Cc1ccc(C(=O)NCc2ccsc2)cc1C#Cc1cn(C(C)C)c2ncnc(N)c12	enzyme activity, inhibitor	1 µM	activity vs control	101%
O=C1NC(=O)c2cc(Nc3ccc(F)cc3)c(Nc3ccc(F)cc3)cc21	cell-free assay	0.5 µM	remaining signal	102%
O=C(NCCCNc1nc(Nc2cccc(NC(=O)N3CCCC3)c2)ncc1Br)C1CCC1	enzyme activity, inhibitor, radiometric	1 µM	remaining activity	2%
O=C(NCc1ncc(C(F)(F)F)cc1Cl)c1ccc2c(c1)C1(CCS(=O)(=O)CC1)[C@@H](C1CC1)N2S(=O)(=O)c1ccc(F)cc1	cell-free assay, competition with immobilised ligand	1 µM	remaining binding	80%
NS(=O)(=O)c1ccc(CNc2nc(Nc3cccc(NC(=O)N4CCCC4)c3)ncc2Br)cc1	enzyme activity, inhibitor, radiometric	1 µM	remaining activity	66%
Cc1c(C(=O)O)cc(-c2ccc(C3CCNCC3)cc2)c2ccc(-c3ccc(C(F)(F)F)cc3)cc12	binding, competition with immobilised ligand	1 µM	remaining binding	100%
COc1cccc2c(NCc3ccccc3)nc(-n3c(N)nc4ccccc43)nc12	target engagement in cells, inhibitor, chemoproteomics	20 mM	inhibition	-8.3%
Brc1cnc(Nc2cccc(CN3CCOCC3)c2)nc1NCCc1c[nH]cn1	enzyme activity, inhibitor, radiometric	1 µM	remaining activity	3%
CCc1ccccc1C(=O)Nc1n[nH]c2c(C)c(F)c(C3C(C#N)=C(C)N(C)C(C)=C3C#N)cc12	cell-free assay, competition with immobilised ligand	1 µM	remaining binding	29%
Cc1nn(CC(F)(F)F)cc1Nc1ncc(C2CC2)c(NCCCNC(=O)C2CCC2)n1	enzyme activity, inhibitor, radiometric	1 µM	remaining activity	58%
CCCCNc1ncc2c(-c3ccc(F)cc3)nn(C[C@H]3CC[C@H](N)CC3)c2n1	target engagement in cells, inhibitor, chemoproteomics	20 mM	inhibition	3.7%
